Bioassay records (PubChem BioAssay)
HKDC1 activator: HKDC1 hexokinase activators, primary screen, biochemical, fluorescence, uHTS | recombinant HKDC1, G6PDH/diaphorase resazurin fluorescence; active compounds read low | activity change, negative = activation, % at 20 µM | 340,000 tested, 0.056% active;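 active means activation of 40% or more at 20 µM, a change of -40% or lower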
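Material: in-house human HKDC1 enzyme, G6PDH and diaphorase coupling enzymes | Quantity: HKDC1 at 5 µg/mL final | Medium: Tris buffer at pH 8.0 containing MgCl2 | Compound dosing: 20 µM single dose | Schedule: 90 min reaction at room temperature, dark | Measured by: Resorufin fluorescence, 525/613 nm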
An asterisk follows results filed as active. The list is a sample of the results.

SMILES	HKDC1 activator
O=C(O)c1cc(N2N=C(C(F)(F)F)/C(=C/C=C/c3ccco3)C2=O)ccc1Cl	46
COc1ccc2[nH]c3c4c(ccc3c2c1)C(=O)C=CC4=O	51
Cc1ccc(C)c(-n2c3nc(=O)[nH]c(=O)c-3cc3cc([N+](=O)[O-])ccc32)c1	47
Cc1ccc(SC2=C(Sc3ccc(C)cc3)C(=O)c3ccccc3C2=O)cc1	66
O=C(Nc1ccc2nc(-c3ccco3)c(-c3ccco3)nc2c1)N1CCCCCC1	45
CC1=C(SCc2ccccc2)C(=O)c2ccccc2C1=O	44
Cc1cccc(/C=C/C(=O)c2ccc([N+](=O)[O-])o2)c1	50
NC1=C(Cl)C(=O)c2ccc(S(N)(=O)=O)cc2C1=O	-134*
O=C(OCn1ncc(Cl)c(Cl)c1=O)c1ccc(C(F)(F)F)cc1	46
O=C(Cc1ccc(Cl)cc1Cl)Nc1cccc(S(=O)(=O)Nc2ccccc2F)c1	-41*
NC(CSC(c1ccccc1)(c1ccccc1)c1cccc2ccccc12)C(=O)O (centres undefined)	35
Cc1ccc(C(=O)/C=C/c2cc(Br)cc(Br)c2O)o1	36
CC(=NNC(=S)N1CCCCC1)c1cccc(C)n1	-40*
NC(=S)N/N=C/c1ccc(Br)o1	-55*
S=C(NN=C(c1ccccc1)c1ccccn1)N(Cc1ccccn1)Cc1ccccn1	-46*
O=C1C=C(N2CCCCC2)c2ccccc2C1=O	81
Cc1ccc(N=c2ssnc2Cl)cc1	-51*
Cn1c2ccccc2c(=O)c2c(=O)n(-c3ccc(F)cc3)c(-c3cccs3)nc21	68
CC(C)C(=O)N(c1cc2sc(=O)oc2c2ccccc12)S(=O)(=O)c1cccs1	45
NC(=O)C1CCN(C2=C(Cl)C(=O)c3ccccc3C2=O)CC1	47
O=C(O)c1cc(O)c2c(c1)C(=O)c1cccc(O)c1C2=O	40
CCOC(=O)c1c(C)sc2c1N(C(=O)CCl)c1cc(Cl)ccc1S2	45
O=c1c2c3nc4ccccc4nc3n(-c3ccc4c(c3)OCCO4)c2ncn1C1CCCC1	48
Cc1cc([N+](=O)[O-])nn1CC(=O)N/N=C/c1ccc(O)cc1O	-49*
O=C(NCCc1ccccc1)c1cnn2c(C(F)F)cc(C3CC3)nc12	47
SMILES	HKDC1 activator
CC(OC(=O)c1cc(O)c2ccccc2c1O)C(=O)Nc1ccc(C(N)=O)cc1 (centres undefined)	39
O=C(C#Cc1ccccc1)c1cccc([N+](=O)[O-])c1	37
COc1cc(N=c2ssnc2Cl)c(OC)cc1Cl	-46*
O=C(Nc1ccc(N2CCCC2)cc1)c1cccc(-c2cc3ccccc3oc2=O)c1	-40*
CCOc1ccc(CCNC(=O)c2ccc3c(=O)[nH]c4c(C(=O)NC(C)C)sc(=S)n4c3c2)cc1	41
O=C(CSc1n[nH]c(-c2ccccc2)n1)Nc1ncc(Br)cc1Br	48
Cc1ccc(Cl)cc1NC1=C/C(=N\S(=O)(=O)c2cccs2)c2ccccc2C1=O	36
O=C(NCCC(=O)N1CCCC(C(F)(F)F)C1)c1ccc(Br)cc1 (centres undefined)	36
COc1ccc(NC(=O)Cc2c[nH]c3ccccc23)cc1S(=O)(=O)N1CCCCC1	49
O=C(CN1C(=O)/C(=C2/SC(=S)N(CCS(=O)(=O)O)C2=O)c2ccccc21)Nc1cccc(C(F)(F)F)c1	36
N#Cc1ccc(CSc2nnc(NC(=O)c3ccc4ncsc4c3)s2)cc1	51
COc1ccc2c(c1)/C(=C\c1cccc(/C=C3/C(=O)Nc4ccc(OC)cc43)n1)C(=O)N2	37
O=C(O)c1[nH]c2ccccc2c1C(c1cc(Cl)cc([N+](=O)[O-])c1O)c1c(C(=O)O)[nH]c2ccccc12	38
O=NNc1nc2ccccc2n1Cc1ccccc1	-40*
COC(=O)CCC(=O)Nc1sc(Cc2ccccc2)c(C)c1C(N)=O	-44*
Nc1ccc(N)c(C(=O)O)c1	36
[S-]c1nnc(-c2ccc(Br)cc2)n1-c1ccccc1.[Zn+2]	49
CC(NC(=O)c1sc2cc([N+](=O)[O-])ccc2c1Cl)C(C)(C)C (centres undefined)	-76*
CCOC(=O)/C(=C\c1cccnc1)C(=O)c1cc(C(C)=O)c(Nc2ccccc2)s1	42
O=C(NC(=S)NNC(=O)c1ccccc1O)c1ccco1	-44*
COc1ccccc1C1=NNC(=Nc2cccc(S(=O)(=O)N(C)C)c2)SC1	-202*
O=S(=O)(c1ccc(NC(=S)NN=C(Cc2ccccc2)Cc2ccccc2)cc1)N1CCOCC1	-47*
Cc1ccccc1NC1=C/C(=N\S(=O)(=O)c2ccc(C(=O)O)cc2)c2ccccc2C1=O	70
COc1cc2c(cc1OC)C(c1cc(Br)ccc1F)N(C(=O)CCl)CC2 (centres undefined)	38
COc1cc(OC)cc(C(=O)NC(=S)NNC(=O)c2cnccn2)c1	-42*
O=S(=O)(NC1c2cccc3cccc(c23)C1N1CCNCC1)c1ccccc1 (centres undefined)	-56*
COc1cc(SC#N)ccc1N=Cc1c(C)[nH]n(-c2ccc(Cl)cc2)c1=O	-41*
CCN1/C(=C/C=C/c2oc3ccc4ccccc4c3[n+]2CC)Oc2ccc3ccccc3c21	51
Nn1cnnc1N/N=C/c1cc(Br)cc(Br)c1O	-52*
